Test results: ChEMBL document CHEMBL4311975, “Exploration of the antibiotic potentiating activity of indolglyoxylpolyamines” (Eur J Med Chem, 2019)
In brackets after ≈: the same amount, converted by molar mass.

Columns and labels:
[1] = tested on: Acinetobacter baumannii; test: Antibacterial activity against Acinetobacter baumannii AYE assessed as growth inhibition; format: functional
[2] = tested on: Staphylococcus aureus; test: Antibacterial activity against Staphylococcus aureus ATCC 25923 assessed as growth inhibition incubated for 18 hrs by broth dilution method; format: functional; details: ATCC 25923, 18 h
Summary of the method: (§1)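 Broth microdilution following CA-SFM recommendations. Inoculum was 10^5 CFU in Mueller-Hinton broth with two-fold serial drug dilutions. Plates were incubated 18 h at 37 °C. MIC was the lowest concentration giving complete inhibition of visible growth. Values are means, n = 3.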

[3] = tested on: Staphylococcus intermedius; test: Antibacterial activity against Staphylococcus intermedius 1051997 assessed as growth inhibition incubated for 18 hrs by broth dilution method; format: functional; details: Staphylococcus intermedius, 1051997, 18 h; summary of the method: as §1
[4] = tested on: Pseudomonas aeruginosa; test: Antibacterial activity against Pseudomonas aeruginosa ATCC 27853 assessed as growth inhibition incubated for 18 hrs by broth dilution method; format: functional; details: ATCC 27853, 18 h; summary of the method: as §1
[5] = tested on: Escherichia coli; test: Antibacterial activity against Escherichia coli ATCC 25922 assessed as growth inhibition incubated for 18 hrs by broth dilution method; format: functional; details: ATCC 25922, 18 h; summary of the method: as §1
[6] = tested on: Klebsiella pneumoniae; test: Antibacterial activity against Klebsiella pneumoniae ATCC 13443 assessed as growth inhibition; format: functional
[7] = tested on: Klebsiella pneumoniae; test: Antibacterial activity against Klebsiella pneumoniae ATCC 700603 assessed as growth inhibition incubated for 18 hrs by resazurin dye based assay; format: functional; details: Klebsiella pneumoniae, 700603, 18 h
Summary of the method: (§2)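 Overnight cultures were diluted 40-fold in MHB and grown 1.5–2 h at 37 °C to mid-log phase. Cells were added at 5×10^5 CFU/mL final to two-fold compound dilutions (0.008–32 μg/mL final), in duplicate, for 18 h at 37 °C. Resazurin (0.001% final) was added for 2 h and MIC read by eye. Means, n = 2.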

[8] = tested on: Acinetobacter baumannii; test: Antibacterial activity against Acinetobacter baumannii ATCC 19606 assessed as growth inhibition incubated for 18 hrs by resazurin dye based assay; format: functional; details: ATCC 19606 = CIP 70.34 = JCM 6841, 18 h; summary of the method: as §2
[9] = tested on: Candida albicans; test: Antifungal activity against Candida albicans ATCC 90028 assessed as growth inhibition incubated for 36 hrs by resazurin dye based assay; format: functional; details: ATCC 90028, 36 h
Summary of the method: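 Yeast was grown 3 days on YPD agar at 30 °C. Colonies were suspended and diluted in YNB broth to 2.5×10^3 CFU/mL, then added to two-fold compound dilutions (0.008–32 μg/mL final), in duplicate. Plates stood 36 h at 35 °C without shaking. Means, n = 2.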

[10] = tested on: Cryptococcus neoformans; test: Antifungal activity against Cryptococcus neoformans ATCC 208821 assessed as growth inhibition incubated for 36 hrs by resazurin dye based assay; format: functional; details: ATCC 208821, 36 h
Summary of the method: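 Cryptococcus was grown 3 days on YPD agar at 30 °C, suspended, and diluted in YNB broth to 2.5×10^3 CFU/mL. Cells were exposed to 0.008–32 μg/mL compound (final), in duplicate, for 36 h at 35 °C without shaking. Resazurin (0.006% final) was added for a further 3 h. MIC was read from absorbance at OD570–600. Means, n = 2.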

[11] = tested on: Pseudomonas aeruginosa; test: Potentiation of doxycycline-induced antibacterial activity against Pseudomonas aeruginosa ATCC 27853 assessed as concentration required to restore 2 ug/ml doxycycline activity measured after 18 hrs; format: functional
Summary of the method: (§3)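 Inoculum was 5×10^5 CFU in MHB with two-fold serial dilutions of adjuvant plus fixed doxycycline at 2 μg/mL. […] Repeated independently in triplicate.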

[12] = tested on: L6; test: Cytotoxicity against rat L6 cells measured after 72 hrs by alamar blue assay; format: cell-based; details: L6, 72 h
Summary of the method: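 Rat L6 myoblasts, 4×10^4/well in RPMI 1640 with L-glutamine and 10% FBS, received seven 3-fold dilutions (90 to 0.123 μg/mL) for 72 h. Alamar Blue was added for 2 h and fluorescence read at ex 536/em 588 nm. Podophyllotoxin served as reference. Means, n = 2.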

[13] = Cytotoxicity against human HEK293 cells measured after 20 hrs by resazurin dye based fluorescence assay; format: cell-based
Summary of the method: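 HEK293 cells, 5,000/well in DMEM with 10% FBS, were exposed to compound for 20 h at 37 °C, 5% CO2. Resazurin (100 μM final) was added for 3 h, then fluorescence read at ex 560/em 590. Signal was normalised to tamoxifen (74 μg/mL, 0%) and untreated growth (100%), and CC50 came from dose-response fitting. Top dose 32 μg/mL. Means, n = 2.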

[14] = Hemolytic activity against Sprague-Dawley rat RBC assessed as release of hemoglobin at 50 uM incubated for 1 hr relative to control; format: ADME, cell-based, Erythrocyte; details: red blood cells (erythrocytes), read-out: Activity
Summary of the method: (§4)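 Fresh Sprague-Dawley rat erythrocytes were washed in saline and resuspended at 2% v/v. Cells were incubated with compound in DMSO/PBS for 1 h at 37 °C, then centrifuged at 200 g, and supernatant absorbance read at 540 nm. Results were normalised to DMSO/PBS (0%) and 0.1% Triton X-100 (100%). Single-point testing used 50 μM; HC50 came from 10-point curves. Means of three experiments.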

[15] = Hemolytic activity against Sprague-Dawley rat RBC assessed as release of hemoglobin incubated for 1 hr; format: ADME, cell-based, Erythrocyte; details: red blood cells (erythrocytes); summary of the method: as §4
[16] = tested on: Pseudomonas aeruginosa; test: Induction of membrane depolarization in Pseudomonas aeruginosa measured after 15 mins by DiSC3(5) dye based spectrofluorometric method; format: functional, organism-based
Summary of the method: (§5)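 Bacteria were grown 24 h in MHB at 37 °C, washed in 250 mM sucrose with 5 mM MgSO4, and loaded with 3 μM DiSC3(5) for 1 h at 37 °C. Unbound dye was washed away before compound was added at varied concentrations. Fluorescence was recorded after 15 min on a spectrofluorometer, with pure 3 μM dye as the maximum. CTAB (0.01%) served as positive control.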

[17] = tested on: Staphylococcus aureus; test: Induction of membrane depolarization in Staphylococcus aureus measured after 15 mins by DiSC3(5) dye based spectrofluorometric method; format: functional, organism-based; summary of the method: as §5
[18] = tested on: Klebsiella aerogenes; test: Disruption of membrane integrity in Enterobacter aerogenes EA289 assessed as increase in beta-lactamase hydrolysis by using chromogenic nitrocefin as substrate by spectrophotometry analysis; format: functional
Summary of the method: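 E. aerogenes EA289 was grown in MHB at 37 °C to OD600 0.5, washed in 20 mM potassium phosphate (pH 7.2) with 1 mM MgCl2, and readjusted to OD600 0.5. Cells were exposed to compound at 3.9–250 μM final with nitrocefin at 50 μg/mL final, at room temperature. Hydrolysis was followed as the absorbance rise at 490 nm.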

[19] = tested on: Pseudomonas aeruginosa; test: Potentiation of erythromycin-induced antibacterial activity against Pseudomonas aeruginosa ATCC 27853 assessed as concentration required to restore 2 ug/ml erythromycin activity measured after 18 hrs; format: functional
[20] = tested on: Pseudomonas aeruginosa; test: Potentiation of chloramphenicol-induced antibacterial activity against Pseudomonas aeruginosa ATCC 27853 assessed as concentration required to restore 2 ug/ml chloramphenicol activity measured after 18 hrs; format: functional
[21] = tested on: Pseudomonas aeruginosa; test: Potentiation of nalidixic acid-induced antibacterial activity against Pseudomonas aeruginosa ATCC 27853 assessed as concentration required to restore 2 ug/ml nalidixic acid activity measured after 18 hrs; format: functional
[22] = tested on: Escherichia coli; test: Potentiation of doxycycline-induced antibacterial activity against Escherichia coli ATCC 25922 assessed as concentration required to restore 2 ug/ml doxycycline activity measured after 18 hrs; format: functional; summary of the method: as §3
[23] = tested on: Escherichia coli; test: Potentiation of nalidixic acid-induced antibacterial activity against Escherichia coli ATCC 25922 assessed as concentration required to restore 2 ug/ml nalidixic acid activity measured after 18 hrs; format: functional
[24] = tested on: Klebsiella pneumoniae; test: Potentiation of doxycycline-induced antibacterial activity against Klebsiella pneumoniae ATCC 13443 assessed as concentration required to restore 2 ug/ml doxycycline activity measured after 18 hrs; format: functional; summary of the method: as §3
[25] = tested on: Klebsiella pneumoniae; test: Potentiation of nalidixic acid-induced antibacterial activity against Klebsiella pneumoniae ATCC 13443 assessed as concentration required to restore 2 ug/ml nalidixic acid activity measured after 18 hrs; format: functional
[26] = tested on: Acinetobacter baumannii; test: Potentiation of doxycycline-induced antibacterial activity against Acinetobacter baumannii AYE assessed as concentration required to restore 2 ug/ml doxycycline activity measured after 18 hrs; format: functional; summary of the method: as §3
[27] = tested on: Acinetobacter baumannii; test: Potentiation of nalidixic acid-induced antibacterial activity against Acinetobacter baumannii AYE assessed as concentration required to restore 2 ug/ml nalidixic acid activity measured after 18 hrs; format: functional
[28] = tested on: Pseudomonas aeruginosa; test: Disruption of membrane integrity in Pseudomonas aeruginosa PAO1 assessed as increase in extracellular ATP level by luciferin-luciferase reagent based luminescence assay; format: functional, organism-based
Summary of the method: (§6)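 Growing bacteria (P. aeruginosa PAO1 or S. aureus) in MHB at 37 °C were mixed 9:1 with compound, at 4× MIC, and vortexed for 1 s. Luciferin-luciferase reagent was added immediately and luminescence read for 5 s. ATP was quantified by internal standard addition. Squalamine served as positive control.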

[29] = tested on: Staphylococcus aureus; test: Disruption of membrane integrity in Staphylococcus aureus assessed as increase in extracellular ATP level by luciferin-luciferase reagent based luminescence assay; format: functional, organism-based; summary of the method: as §6

Structure (SMILES)	MIC [1]	MIC [2]	MIC [3]	MIC [4]	MIC [5]	MIC [6]	MIC [7]	MIC [8]	MIC [9]	MIC [10]	Activity [18]	Activity [28]	Activity [11]	IC50 [12]	CC50 at 20 h [13]	hemolysis at 1 h, 50 µM [14]	Activity [16]	Activity [17]	Activity [29]	other results
O=C(N[C@H](CO)[C@H](O)c1ccc([N+](=O)[O-])cc1)C(Cl)Cl [CHLORAMPHENICOL]	> 200 µM	1.5 to 3 µM (≈ 0.485 to 0.969 µg/mL)	3 to 6 µM (≈ 0.969 to 1.94 µg/mL)	> 200 µM	> 200 µM	50 µM (≈ 16.2 µg/mL)	–	–	–	–	–	–	–	–	–	–	–	–	–	–
CC[C@H]1OC(=O)[C@H](C)[C@@H](O[C@H]2C[C@@](C)(OC)[C@@H](O)[C@H](C)O2)[C@H](C)[C@@H](O[C@@H]2O[C@H](C)C[C@H](N(C)C)[C@H]2O)[C@](C)(O)C[C@@H](C)C(=O)[C@H](C)[C@@H](O)[C@]1(C)O [ERYTHROMYCIN]	200 µM (≈ 147 µg/mL)	–	–	> 200 µM	> 200 µM	> 200 µM	–	–	–	–	–	–	–	–	–	–	–	–	–	–
O=C(NCCCNCCCCNCCCNC(=O)C(=O)c1c[nH]c2c(F)cccc12)C(=O)c1c[nH]c2c(F)cccc12.O=C(O)C(F)(F)F.O=C(O)C(F)(F)F	–	25 µM	> 200 µM	200 µM	200 µM	–	> 39.6 µM	> 39.6 µM	> 39.6 µM	4.9 µM	Dose-dependent effect	Dose-dependent effect	3.125 µM	38.7 µM	18.7 µM	8.4%	Dose-dependent effect	Dose-dependent effect	Dose-dependent effect	–

Further lines, with some results ahead:

MIC [1]	MIC [2]	MIC [3]	MIC [4]	MIC [5]	MIC [6]	MIC [7]	MIC [8]	MIC [9]	MIC [10]	Activity [18]	Activity [28]	Structure (SMILES)	Activity [11]	IC50 [12]	CC50 at 20 h [13]	hemolysis at 1 h, 50 µM [14]	Activity [16]	Activity [17]	Activity [29]	other results
–	25 µM	–	100 µM	50 µM	–	> 29.4 µM	> 29.4 µM	> 29.4 µM	3.65 µM	–	–	O=C(NCCCNCCCCNCCCNC(=O)C(=O)c1c[nH]c2cc(Br)c(Br)cc12)C(=O)c1c[nH]c2cc(Br)c(Br)cc12.O=C(O)C(F)(F)F.O=C(O)C(F)(F)F	25 µM	6.03 µM	1.62 µM	88.7%	–	–	–	HC50 at 1 h [15]: 17 µM
–	3.12 µM	3.12 µM	50 µM	25 µM	–	34.4 µM	> 34.4 µM	> 34.4 µM	2.2 µM	Dose-dependent effect	Dose-dependent effect	O=C(NCCCNCCCCNCCCNC(=O)C(=O)c1c[nH]c2ccc(Br)cc12)C(=O)c1c[nH]c2ccc(Br)cc12.O=C(O)C(F)(F)F.O=C(O)C(F)(F)F	3.125 to 6.25 µM	19.8 µM	14.1 µM	34.7%	Dose-dependent effect	Dose-dependent effect	Dose-dependent effect	Activity [19]: >200 µM; Activity [20]: 26.9 µM; Activity [21]: >200 µM; Activity [22]: 1.68 µM; Activity [23]: 100 µM; Activity [24]: 13.4 µM; Activity [25]: 12.5 µM; Activity [26]: 6.72 µM; Activity [27]: 100 µM
